According to ChEMBL document CHEMBL1147104, “Neonatal coinfection model of coagulase-negative Staphylococcus (Staphylococcus epidermidis) and Candida albicans: fluconazole prophylaxis enhances survival and growth” (Antimicrob Agents Chemother, 2007):
The source made the active and inactive calls. The rule behind the calls is not given here.

What was measured:
Candida albicans = test: Inhibition of Candida albicans ATCC 32354 at 1 ug/ml by broth microdilution method; format: functional, organism-based
Procedure, shortened: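 CLSI M27-A2 broth microdilution. Inoculum was 1-5 × 10³ CFU/ml in RPMI 1640 buffered with MOPS to pH 7. Twofold drug dilutions from 125 to 0.25 µg/ml were tested at 35°C for 48 h, with visual reads at 24 and 48 h. The MIC was the lowest concentration giving a ≥50% decrease in turbidity. Trailing growth at 48 h was counted as susceptible.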

[1] = test system: Staphylococcus epidermidis; test: Inhibition of Staphylococcus epidermidis Hay ATCC 55133 at 1 ug/ml by broth microdilution method; format: functional, organism-based
[2] = Serum trough levels in Wistar rat pup at 10 mg/kg of body weight/day, ip after 24 hrs by ELISA; format: ADME, organism-based; design: dose 10 mg/kg, route intraperitoneal; conditions: read-out: Cmin
Procedure, shortened: (§1)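 Pups received 10 mg/kg/day i.p. for 4 days. Troughs were taken just before the next dose (24, 48, 72 h) and 24 h after the fourth dose (96 h). Blood was collected by cardiac puncture from 12-15 pups per time point, and serum from 3 pups was pooled per sample, giving 4-5 samples. Serum was stored at −70°C and assayed in one batch. The assay was linear from 0.2 to 200 µg/ml.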

[3] = Serum trough levels in Wistar rat pup at 10 mg/kg of body weight/day, ip after 48 hrs by ELISA; format: ADME, organism-based; design: dose 10 mg/kg, route intraperitoneal; conditions: read-out: Cmin; procedure, shortened: as §1
[4] = Serum trough levels in Wistar rat pup at 10 mg/kg of body weight/day, ip after 72 hrs by ELISA; format: ADME, organism-based; design: dose 10 mg/kg, route intraperitoneal; conditions: read-out: Cmin; procedure, shortened: as §1
[5] = Serum trough levels in Wistar rat pup at 10 mg/kg of body weight/day, ip after 96 hrs by ELISA; format: ADME, organism-based; design: dose 10 mg/kg, route intraperitoneal; conditions: read-out: Cmin; procedure, shortened: as §1
Rattus norvegicus [6] = test: Survival of neonatal Wistar rat infected with Candida albicans ATCC 32354 at 10 mg/kg of body weight/day, ip for 4 days beginning 24 hrs before infection; format: functional; conditions: route intraperitoneal
Procedure, shortened: (§2)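 Wistar pups aged 1-2 days, kept with dams, were immunosuppressed with 0.2 ml 20% intralipid i.p. (two doses on day 1, one each on days 2 and 3). Drug or placebo was given i.p. daily for 4 days from 24 h before infection. Littermates were randomized and infected s.c. on days 2 and 3 with 2 × 10⁸ CFU C. albicans, alone or with 2 × 10⁶ CFU S. epidermidis. Survival was followed daily for 9 days; groups were compared by Fisher exact test.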

Rattus norvegicus [7] = test: Survival of neonatal Wistar rat infected with Staphylococcus epidermidis Hay and Candida albicans ATCC 32354 at 10 mg/kg of body weight/day, ip for 4 days beginning 24 hrs before infection; format: functional; conditions: route intraperitoneal; procedure, shortened: as §2
Rattus norvegicus [8] = test: Increase in growth of neonatal Wistar rat infected with Candida albicans ATCC 32354 assessed as weight gain at 10 mg/kg of body weight/day, ip for 4 days beginning 24 hrs before infection relative to control; format: functional, organism-based; design: dose 10 mg/kg
Procedure, shortened: (§3)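 In intralipid-immunosuppressed neonatal Wistar pups, littermates were randomized, dosed i.p. daily for 4 days from 24 h pre-infection, and infected s.c. on days 2 and 3 with 2 × 10⁸ CFU C. albicans, with or without 2 × 10⁶ CFU S. epidermidis. Nonedematous weight was recorded daily for 9 days. Slopes of each pup's weight curve were calculated, and group means were compared by one-way ANOVA.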

Rattus norvegicus [9] = test: Increase in growth of neonatal Wistar rat infected with Candida albicans ATCC 32354 and Staphylococcus epidermidis Hay assessed as weight gain at 10 mg/kg of body weight/day, ip for 4 days beginning 24 hrs before infection relative to control; format: functional, organism-based; design: dose 10 mg/kg; procedure, shortened: as §3
Rattus norvegicus [10] = test: Decrease in mortality of neonatal Wistar rat infected with Candida albicans ATCC 32354 at 10 mg/kg of body weight/day, ip for 4 days beginning 24 hrs before infection; format: functional; design: scale not given: the % may be the effect or the level left; conditions: route intraperitoneal; procedure, shortened: as §2
Rattus norvegicus [11] = test: Decrease in mortality of neonatal Wistar rat infected with Candida albicans ATCC 32354 and Staphylococcus epidermidis Hay at 10 mg/kg of body weight/day, ip for 4 days beginning 24 hrs before infection; format: functional; design: scale not given: the % may be the effect or the level left; conditions: route intraperitoneal; procedure, shortened: as §2

In the case of `OC(Cn1cncn1)(Cn1cncn1)c1ccc(F)cc1F` [FLUCONAZOLE], the Activity (Candida albicans) is reported as “Active”, the Activity [1] is reported as “inactive” and the concentration at 24 h [2] is reported as 1550 ng/mL. It also gave a concentration at 48 h [3] of 2500 ng/mL, a concentration at 72 h [4] of 1510 ng/mL and a concentration at 96 h [5] of 1030 ng/mL. For the same compound, the survival at 10 mg/kg (Rattus norvegicus [6]) was 85.7%, the survival at 10 mg/kg (Rattus norvegicus [7]) was 75.6% and the Activity (Rattus norvegicus [8]) was “Active”. For the same compound, the Activity (Rattus norvegicus [9]) was “Active”, the Activity (Rattus norvegicus [10]) was 30% and the Activity (Rattus norvegicus [11]) was 36%.
